Assay results published in ChEMBL document CHEMBL3085763, “The sulfamide moiety affords higher inhibitory activity and oral bioavailability to a series of coumarin dual selective RAF/MEK inhibitors” (Bioorg Med Chem Lett, 2013).

Legend:
[1] = AUC (0 to t) in […] mouse at 200 mg/kg, po after 24 hrs by LC/MS/MS analysis; format: ADME, organism-based; parameters: time < 24 hr, dose 200 mg/kg, route oral; settings: plasma
[2] = Oral bioavailability in cynomolgus monkey at 5 mg/kg; format: ADME, organism-based, Macaca fascicularis; settings: in vivo
How it was run: (§1)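 Single intravenous and oral doses given as the sodium salt in 5% DMSO/5% Cremophor EL/15% PEG400/15% HPCD/60% water. The iv/po doses were 10/20 mg/kg in mouse, 5.0/10 mg/kg in rat and 2.5/5.0 mg/kg in monkey. Oral AUCinf, iv t1/2 and clearance were also reported.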

[3] = Oral bioavailability in […] mouse at 100 mg/kg after 24 hrs by LC/MS/MS analysis; format: ADME, organism-based; settings: in vivo
How it was run: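 Mouse 24-h exposure study with oral dosing at 100 mg/kg of the free form (not sodium salt). Formulated as a solution of 5% DMSO, 5% Cremophor EL, 15% PEG400, 15% HPCD and 60% water.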

[4] = AUC (0 to t) in […] mouse at 100 mg/kg, po after 24 hrs by LC/MS/MS analysis; format: ADME, organism-based; parameters: time < 24 hr, dose 100 mg/kg, route oral; settings: plasma
[5] = AUC (0 to t) in […] mouse at 50 mg/kg, po after 24 hrs by LC/MS/MS analysis; format: ADME, organism-based; parameters: time < 24 hr, dose 50 mg/kg, route oral; settings: plasma
[6] = test system: Mus musculus; test: AUC (0 to t) in […] mouse assessed as dimethylcarbamic acid 6-chloro-4-methyl-2-oxo-3-[3-(sulfamoylamino)benzyl]-2H-chromen-7-yl ester level at 200 mg/kg, po after 24 hrs by LC/MS/MS analysis; format: ADME, organism-based, Plasma; parameters: time < 24 hr, dose 200 mg/kg, route oral; settings: in vivo
[7] = Oral bioavailability in Crlj:CD rat at 10 mg/kg; format: ADME, organism-based; settings: in vivo; how it was run: as §1
[8] = AUC (infinity) in BALB-nu/nu mouse at 20 mg/kg, po; format: ADME, organism-based; parameters: time infinity, dose 20 mg/kg, route oral; settings: plasma
How it was run: (§2)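 The sodium salt was dosed iv and po: mouse 10/20 mg/kg, rat 5.0/10 mg/kg, monkey 2.5/5.0 mg/kg. Vehicle was 5% DMSO/5% Cremophor EL/15% PEG400/15% HPCD/60% water. AUCinf was taken after po dosing; t1/2 was taken after iv dosing.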

[9] = AUC (infinity) in Crlj:CD rat at 10 mg/kg, po; format: ADME, organism-based; parameters: time infinity, dose 10 mg/kg, route oral; settings: plasma; how it was run: as §2
[10] = Oral bioavailability in BALB-nu/nu mouse at 20 mg/kg; format: ADME, organism-based; settings: in vivo; how it was run: as §1
[11] = AUC (infinity) in cynomolgus monkey at 5 mg/kg, po; format: ADME, organism-based, Macaca fascicularis; parameters: time infinity, dose 5 mg/kg, route oral; settings: plasma; how it was run: as §2

## Cc1c(Cc2cccc(N)c2)c(=O)oc2cc(OC(=O)N(C)C)c(Cl)cc12
[1]
  AUC(0-t) at 24 h: 29 µM·h

## Cc1c(Cc2cccc(NS(N)(=O)=O)c2)c(=O)oc2cc(OC(=O)N(C)C)c(Cl)cc12
[1]
  AUC(0-t) at 24 h: 70 µM·h

## CNS(=O)(=O)Nc1cccc(Cc2c(C)c3cc(Cl)c(OC(=O)N(C)C)cc3oc2=O)c1
[2]
  bioavailability: < 5%
[3]
  bioavailability: 10%
[4]
  AUC(0-t) at 24 h: 17 µM·h

## Cc1c(Cc2cccc(NS(=O)(=O)N(C)C)c2)c(=O)oc2cc(OC(=O)N(C)C)c(Cl)cc12
[5]
  AUC(0-t) at 24 h: 3 µM·h

## Cc1c(Cc2cccc(NS(C)(=O)=O)c2)c(=O)oc2cc(OC(=O)N(C)C)c(Cl)cc12
[4]
  AUC(0-t) at 24 h: 41 µM·h

## CCS(=O)(=O)Nc1cccc(Cc2c(C)c3cc(Cl)c(OC(=O)N(C)C)cc3oc2=O)c1
[4]
  AUC(0-t) at 24 h: 30 µM·h

## CONS(=O)(=O)Nc1cccc(Cc2c(C)c3cc(Cl)c(OC(=O)N(C)C)cc3oc2=O)c1
[4]
  AUC(0-t) at 24 h: 62 µM·h

## Cc1c(Cc2cccc(NS(=O)(=O)NCC(F)(F)F)c2)c(=O)oc2cc(OC(=O)N(C)C)c(Cl)cc12
[4]
  AUC(0-t) at 24 h: 26 µM·h

## Cc1c(Cc2cccc(NS(=O)(=O)NCCC#N)c2)c(=O)oc2cc(OC(=O)N(C)C)c(Cl)cc12
[1]
  AUC(0-t) at 24 h: 25 µM·h

## Cc1c(Cc2cccc(NS(=O)(=O)NCCO)c2)c(=O)oc2cc(OC(=O)N(C)C)c(Cl)cc12
[1]
  AUC(0-t) at 24 h: 14 µM·h

## COCCNS(=O)(=O)Nc1cccc(Cc2c(C)c3cc(Cl)c(OC(=O)N(C)C)cc3oc2=O)c1
[6]
  AUCt: 14 µM·h
[1]
  AUC(0-t) at 24 h: 9 µM·h

## CNS(=O)(=O)[N-]c1cccc(Cc2c(C)c3cc(Cl)c(OC(=O)N(C)C)cc3oc2=O)c1.[Na+]
[3]
  bioavailability: 31%
[4]
  AUC(0-t) at 24 h: 51 µM·h

## Cc1c(Cc2cccc(NS(N)(=O)=O)c2F)c(=O)oc2cc(OC(=O)N(C)C)c(F)cc12
[2]
  bioavailability: 30%
[7]
  bioavailability: 62%
[8]
  AUC(0-inf): 26 µM·h
[9]
  AUC(0-inf): 6 µM·h
[10]
  bioavailability: 51%
[11]
  AUC(0-inf): 2.2 µM·h
